Columns and labels:
Assay type in all cases: functional
Candida albicans = assay: Antimicrobial activity against Candida albicans at 1 to 5 ug/ml by agar well diffusion method
Summary of the method: (§1)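 Agar well diffusion against bacteria and fungi. Inhibition zone is scored beyond the control: ++ 0.6–1.0 cm, + 0.1–0.5 cm, 0 no inhibition.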

Staphylococcus aureus = assay: Antimicrobial activity against Staphylococcus aureus at 1 to 5 ug/ml by agar well diffusion method; summary of the method: as §1
CCRF-CEM = assay: Growth inhibition of human CCRF-CEM cells assessed as cell growth at 1 M after 48 hrs by sulforhodamine B assay; design: scale not given: the % may be the effect or the level left
Summary of the method: (§2)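 NCI 60-cell screen at a single high dose. Cells are grown in RPMI 1640 with 5% FBS and 2 mM L-glutamine, then plated at 5000–40,000 cells/well and held 24 h at 37 °C in 5% CO2 at 100% humidity. Drug is then added and plates are incubated another 48 h, with SRB staining as read-out. Results are given as growth percent (100 = no inhibition, 0 = no net growth, negative = lethality).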

HL-60(TB) = assay: Growth inhibition of human HL-60(TB) cells assessed as cell growth at 1 M after 48 hrs by sulforhodamine B assay; design: scale not given: the % may be the effect or the level left
Summary of the method: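 NCI 60-cell panel, single-dose screen. Cells grown in RPMI 1640 with 5% fetal bovine serum and 2 mM L-glutamine, seeded at 5000–40,000 cells/well and preincubated 24 h at 37 °C in 5% CO2 before drug. Exposure 48 h, then sulforhodamine B staining. Read-out is growth percent: 100 = no inhibition, 0 = no net growth, negative = lethality.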

K562 = assay: Growth inhibition of human K562 cells assessed as cell growth at 1 M after 48 hrs by sulforhodamine B assay; design: scale not given: the % may be the effect or the level left; summary of the method: as §2
[1] = Growth inhibition of human […] cells assessed as cell growth at 1 M after 48 hrs by sulforhodamine B assay; design: scale not given: the % may be the effect or the level left; summary of the method: as §2
SR = assay: Growth inhibition of human SR cells assessed as cell growth at 1 M after 48 hrs by sulforhodamine B assay; design: scale not given: the % may be the effect or the level left
Summary of the method: (§3)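 NCI 60-cell panel screen, single dose (1.0 M as printed). Cells grown in RPMI 1640 with 5% fetal bovine serum and 2 mM L-glutamine, seeded at 5000–40,000 cells/well, preincubated 24 h at 37 °C in 5% CO2 at 100% humidity, then exposed to compound for 48 h. Sulforhodamine B staining read-out. Result given as growth percent: 100 = no inhibition, 0 = no net growth, negative = lethality.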

A549 = assay: Growth inhibition of human A549 cells assessed as cell growth at 1 M after 48 hrs by sulforhodamine B assay; design: scale not given: the % may be the effect or the level left; summary of the method: as §2
NCI-H23 = assay: Growth inhibition of human NCI-H23 cells assessed as cell growth at 1 M after 48 hrs by sulforhodamine B assay; design: scale not given: the % may be the effect or the level left; summary of the method: as §2
NCI-H322M = assay: Growth inhibition of human NCI-H322M cells assessed as cell growth at 1 M after 48 hrs by sulforhodamine B assay; design: scale not given: the % may be the effect or the level left; summary of the method: as §2
COLO 205 = assay: Growth inhibition of human COLO205 cells assessed as cell growth at 1 M after 48 hrs by sulforhodamine B assay; design: scale not given: the % may be the effect or the level left; summary of the method: as §2
HCC 2998 = assay: Growth inhibition of human HCC2998 cells assessed as cell growth at 1 M after 48 hrs by sulforhodamine B assay; design: scale not given: the % may be the effect or the level left; summary of the method: as §2
HCT-15 = assay: Growth inhibition of human HCT15 cells assessed as cell growth at 1 M after 48 hrs by sulforhodamine B assay; design: scale not given: the % may be the effect or the level left; summary of the method: as §2
HT-29 = assay: Growth inhibition of human HT-29 cells assessed as cell growth at 1 M after 48 hrs by sulforhodamine B assay; design: scale not given: the % may be the effect or the level left; summary of the method: as §2
KM12 = assay: Growth inhibition of human KM12 cells assessed as cell growth at 1 M after 48 hrs by sulforhodamine B assay; design: scale not given: the % may be the effect or the level left; summary of the method: as §2
SF-295 = assay: Growth inhibition of human SF295 cells assessed as cell growth at 1 M after 48 hrs by sulforhodamine B assay; design: scale not given: the % may be the effect or the level left; summary of the method: as §3
U-251 = assay: Growth inhibition of human U251 cells assessed as cell growth at 1 M after 48 hrs by sulforhodamine B assay; design: scale not given: the % may be the effect or the level left; summary of the method: as §3
Malme-3M = assay: Growth inhibition of human MALME-3M cells assessed as cell growth at 1 M after 48 hrs by sulforhodamine B assay; design: scale not given: the % may be the effect or the level left; summary of the method: as §2
M14 = assay: Growth inhibition of human M14 cells assessed as cell growth at 1 M after 48 hrs by sulforhodamine B assay; design: scale not given: the % may be the effect or the level left; summary of the method: as §2
MDA-MB-435 = assay: Growth inhibition of human MDA-MB-435 cells assessed as cell growth at 1 M after 48 hrs by sulforhodamine B assay; design: scale not given: the % may be the effect or the level left; summary of the method: as §2
SK-MEL-28 = assay: Growth inhibition of human SK-MEL-28 cells assessed as cell growth at 1 M after 48 hrs by sulforhodamine B assay; design: scale not given: the % may be the effect or the level left; summary of the method: as §3
UACC-257 = assay: Growth inhibition of human UACC257 cells assessed as cell growth at 1 M after 48 hrs by sulforhodamine B assay; design: scale not given: the % may be the effect or the level left; summary of the method: as §3
OVCAR-3 = assay: Growth inhibition of human OVCAR3 cells assessed as cell growth at 1 M after 48 hrs by sulforhodamine B assay; design: scale not given: the % may be the effect or the level left; summary of the method: as §2
NCI/ADR-RES = assay: Growth inhibition of human NCI/ADR-RES cells assessed as cell growth at 1 M after 48 hrs by sulforhodamine B assay; design: scale not given: the % may be the effect or the level left; summary of the method: as §2
A498 = assay: Growth inhibition of human A498 cells assessed as cell growth at 1 M after 48 hrs by sulforhodamine B assay; design: scale not given: the % may be the effect or the level left; summary of the method: as §2
ACHN = assay: Growth inhibition of human ACHN cells assessed as cell growth at 1 M after 48 hrs by sulforhodamine B assay; design: scale not given: the % may be the effect or the level left; summary of the method: as §2
RXF 393 = assay: Growth inhibition of human RXF393 cells assessed as cell growth at 1 M after 48 hrs by sulforhodamine B assay; design: scale not given: the % may be the effect or the level left; summary of the method: as §3
DU-145 = assay: Growth inhibition of human DU145 cells assessed as cell growth at 1 M after 48 hrs by sulforhodamine B assay; design: scale not given: the % may be the effect or the level left; summary of the method: as §2
BT-549 = assay: Growth inhibition of human BT549 cells assessed as cell growth at 1 M after 48 hrs by sulforhodamine B assay; design: scale not given: the % may be the effect or the level left; summary of the method: as §2
T47D = assay: Growth inhibition of human T47D cells assessed as cell growth at 1 M after 48 hrs by sulforhodamine B assay; design: scale not given: the % may be the effect or the level left; summary of the method: as §3
Aspergillus fumigatus = assay: Antimicrobial activity against Aspergillus fumigatus at 1 to 5 ug/ml by agar well diffusion method; summary of the method: as §1
NCI-H522 = assay: Growth inhibition of human NCI-H522 cells assessed as cell growth at 1 M after 48 hrs by sulforhodamine B assay; design: scale not given: the % may be the effect or the level left; summary of the method: as §2
UO-31 = assay: Growth inhibition of human UO31 cells assessed as cell growth at 1 M after 48 hrs by sulforhodamine B assay; design: scale not given: the % may be the effect or the level left; summary of the method: as §3
MDA-MB-468 = assay: Growth inhibition of human MDA-MB-468 cells assessed as cell growth at 1 M after 48 hrs by sulforhodamine B assay; design: scale not given: the % may be the effect or the level left; summary of the method: as §2

In the case of `Cc1ccc(N/N=C(\C(=O)c2ccc(Cl)cc2)c2nc(C)cc(=O)[nH]2)cc1`, the “diameter of the inhibition zone (DIZ)” value (Candida albicans) is reported as 0 cm, the “diameter of the inhibition zone (DIZ)” value (Staphylococcus aureus) is reported as 0 cm and the Activity (CCRF-CEM) is reported as -15.08%. It also gave an Activity (HL-60(TB)) of 108.59%, an Activity (K562) of 91.74% and an Activity [1] of 85.08%. For the same compound, the Activity (SR) was 84.35%, the Activity (A549) was 100.03% and the Activity (NCI-H23) was 111.33%. The Activity (NCI-H322M) was 106.17%, the Activity (COLO 205) was 116.23% and the Activity (HCC 2998) was 115.84%. For the same compound, the Activity (HCT-15) was 110.86%, the Activity (HT-29) was 110.66% and the Activity (KM12) was 114.61%. The Activity (SF-295) was 90.05%, the Activity (U-251) was 103.37% and the Activity (Malme-3M) was 126.09%. It also gave an Activity (M14) of 82.73%, an Activity (MDA-MB-435) of 123.17% and an Activity (SK-MEL-28) of 117.97%. It also gave an Activity (UACC-257) of 104.52%, an Activity (OVCAR-3) of 95.76% and an Activity (NCI/ADR-RES) of 102.57%. The Activity (A498) was 107.77%, the Activity (ACHN) was 99.08% and the Activity (RXF 393) was 40.73%. It also gave an Activity (DU-145) of 102.09%, an Activity (BT-549) of 117.79% and an Activity (T47D) of 88.32%. For the same compound, the “diameter of the inhibition zone (DIZ)” value (Aspergillus fumigatus) was 0 cm.

In the case of `CC(=O)c1ccc(N/N=C(\C(=O)c2ccc(Cl)cc2)c2nc(C)cc(=O)[nH]2)cc1`, the “diameter of the inhibition zone (DIZ)” value (Candida albicans) is reported as 0 cm, the “diameter of the inhibition zone (DIZ)” value (Staphylococcus aureus) is reported as 0 cm and the Activity (HL-60(TB)) is reported as 115.14%. The Activity (K562) was 87.61%, the Activity [1] was 91.91% and the Activity (SR) was 62.16%. The Activity (A549) was 94.61%, the Activity (NCI-H23) was 86.1% and the Activity (NCI-H322M) was 100.21%. For the same compound, the Activity (NCI-H522) was 84.76%, the Activity (COLO 205) was 121.73% and the Activity (HCC 2998) was 111.21%. It also gave an Activity (HCT-15) of 96.72%, an Activity (HT-29) of 101.59% and an Activity (KM12) of 100.14%. It also gave an Activity (SF-295) of 95.38%, an Activity (U-251) of 96.78% and an Activity (Malme-3M) of 110.47%. For the same compound, the Activity (M14) was 88.06%, the Activity (MDA-MB-435) was 95.8% and the Activity (SK-MEL-28) was 106.93%. The Activity (UACC-257) was 99.94%, the Activity (OVCAR-3) was 104.16% and the Activity (NCI/ADR-RES) was 93.99%. For the same compound, the Activity (A498) was 97.59%, the Activity (ACHN) was 90.63% and the Activity (RXF 393) was 94.35%. For the same compound, the Activity (UO-31) was 75.87%, the Activity (DU-145) was 95.47% and the Activity (BT-549) was 99.42%. For the same compound, the Activity (T47D) was 75.56%, the Activity (MDA-MB-468) was 94.65% and the “diameter of the inhibition zone (DIZ)” value (Aspergillus fumigatus) was 0 cm.

For `Cc1cc(=O)[nH]c(/C(=N/Nc2ccccc2)C(=O)c2ccc(Cl)cc2)n1`, the “diameter of the inhibition zone (DIZ)” value (Candida albicans) was 0 cm, the “diameter of the inhibition zone (DIZ)” value (Staphylococcus aureus) was 0 cm and the Activity (CCRF-CEM) was 66.03%. It also gave an Activity (HL-60(TB)) of 50.74%, an Activity (K562) of 52.73% and an Activity [1] of 96.57%. For the same compound, the Activity (A549) was 92.54%, the Activity (NCI-H23) was 105.18% and the Activity (NCI-H322M) was 107.24%. For the same compound, the Activity (COLO 205) was 105.71%, the Activity (HCC 2998) was 109.1% and the Activity (HCT-15) was 112.06%. It also gave an Activity (HT-29) of 105.27%, an Activity (KM12) of 101.95% and an Activity (SF-295) of 75.72%. For the same compound, the Activity (U-251) was 106.82%, the Activity (Malme-3M) was 113.86% and the Activity (M14) was 97.08%. The Activity (MDA-MB-435) was 107.78%, the Activity (SK-MEL-28) was 110.14% and the Activity (OVCAR-3) was 97.53%. For the same compound, the Activity (NCI/ADR-RES) was 105.88%, the Activity (A498) was 83.96% and the Activity (ACHN) was 110.63%. The Activity (RXF 393) was 28.48%, the Activity (UO-31) was 116.06% and the Activity (DU-145) was 104.88%. The Activity (BT-549) was 97.44%, the Activity (T47D) was 77.02% and the “diameter of the inhibition zone (DIZ)” value (Aspergillus fumigatus) was 0 cm.
